Inhibition in vivo and Activity data for three compounds are collected here from ChEMBL document CHEMBL3272012, “5-(Tetradecyloxy)-2-furancarboxylic acid and related hypolipidemic fatty acid-like alkyloxyarylcarboxylic acids” (J Med Chem, 1977).

Data set [1] concerns Rattus norvegicus. The experiment in a line: Hypolipidemic activity in Wistar rat assessed as reduction in plasma triglyceride level at 407 umol/kg/day administered through diet for 4 days. The data set is classed as functional. To be noted: 96 h.
The test system of data set [2] is Rattus norvegicus. Put plainly: Hypolipidemic activity in Wistar rat assessed as reduction in plasma triglyceride level at 511 umol/kg/day administered through diet for 10 days. The data set is classed as functional. The conditions noted are these: 240 h.
Data set [3] deals with Rattus norvegicus. The experiment in a line: Hypolipidemic activity in Wistar rat assessed as reduction in plasma triglyceride level at 275 umol/kg/day administered through diet for 10 days. Type of data set: functional. The conditions noted are these: 240 h. A digest of the protocol: (§1)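 Young male Wistar rats, 170-190 g initial weight, six per group, fed drug mixed thoroughly into Purina Lab Chow ad libitum for the stated days; daily dose calculated from food consumption and body weight. Bled by cardiac puncture at end; plasma cholesterol and triglycerides by automated procedures, expressed as percent reduction versus simultaneous untreated controls; Student's t test.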

Data set [4] relates to Rattus norvegicus. Put plainly: Hypolipidemic activity in Wistar rat assessed as reduction in plasma triglyceride level at 149 umol/kg/day administered through diet for 10 days. The data set is classed as functional. The conditions noted are these: 240 h, read-out: INH. In short, it runs like this:
as §1

The test system of data set [5] is Rattus norvegicus. Put plainly: Hypolipidemic activity in Wistar rat assessed as reduction in plasma cholesterol level at 407 umol/kg/day administered through diet for 4 days. To be noted: 96 h. The data set is classed as functional. In short, it runs like this: (§2)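 Young male Wistar rats, 170-190 g at start, in groups of six, given compound mixed into Purina Lab Chow ad libitum for 4 or 10 days as stated. Daily dose was calculated from food consumption and body weight. Plasma was taken by cardiac puncture at the end and cholesterol measured by automated procedure. Results are % reduction versus a concurrent untreated control group, with Student's t test.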

Data set [6] concerns Rattus norvegicus. Put plainly: Hypolipidemic activity in Wistar rat assessed as reduction in plasma cholesterol level at 511 umol/kg/day administered through diet for 10 days. Type of data set: functional. To be noted: 240 h. In short, it runs like this: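 Young male Wistar rats, 170-190 g initial weight, groups of six, given compound mixed thoroughly into Purina Lab Chow ad libitum for 4 or 10 days as stated. Daily dose calculated from food consumption and body weight. Bled by cardiac puncture at end of treatment; plasma cholesterol measured by automated procedure. Expressed as percent reduction versus simultaneous untreated control group; Student's t test.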

Data set [7] concerns Rattus norvegicus. Put plainly: Hypolipidemic activity in Wistar rat assessed as reduction in plasma cholesterol level at 275 umol/kg/day administered through diet for 10 days. The conditions noted are these: 240 h. Type of data set: functional. A digest of the protocol:
as §2

The test system of data set [8] is Rattus norvegicus. Put plainly: Hypolipidemic activity in Wistar rat assessed as reduction in plasma cholesterol level at 149 umol/kg/day administered through diet for 10 days. The data set is classed as functional. To be noted: 240 h. A digest of the protocol:
as §2

For data set [9], the system named is Rattus norvegicus. Put plainly: Increase in cholesterol level in Wistar rat liver at 407 umol/kg/day administered through diet for 4 days. The data set is classed as ADME, organism-based. The conditions noted are these: in vivo, po, 96 h.
The subject of data set [10] is Rattus norvegicus. The experiment in a line: Increase in cholesterol level in Wistar rat liver at 511 umol/kg/day administered through diet for 10 days. The data set is classed as ADME, organism-based. The conditions noted are these: in vivo, po, 240 h.
Data set [11] has as its system Rattus norvegicus. Put plainly: Increase in cholesterol level in Wistar rat liver at 275 umol/kg/day administered through diet for 10 days. The data set is classed as ADME, organism-based. To be noted: in vivo, po, 240 h.
Data set [12] deals with Rattus norvegicus. The experiment in a line: Increase in cholesterol level in Wistar rat liver at 149 umol/kg/day administered through diet for 10 days. The data set is classed as ADME, organism-based. The conditions noted are these: in vivo, po, 240 h.
Data set [13] has as its system Rattus norvegicus. The experiment in a line: Increase in liver weight in Wistar rat at 407 umol/kg/day administered through diet for 4 days. Type of data set: ADME, organism-based. The conditions noted are these: in vivo, po, 96 h.
Data set [14] deals with Rattus norvegicus. The experiment in a line: Increase in liver weight in Wistar rat at 511 umol/kg/day administered through diet for 10 days. The data set is classed as ADME, organism-based. The conditions noted are these: in vivo, po, 240 h.
Data set [15] concerns Rattus norvegicus. The experiment in a line: Increase in liver weight in Wistar rat at 275 umol/kg/day administered through diet for 10 days. Type of data set: ADME, organism-based. The conditions noted are these: in vivo, po, 240 h.
Data set [16] deals with Rattus norvegicus. The experiment in a line: Increase in liver weight in Wistar rat at 149 umol/kg/day administered through diet for 10 days. Type of data set: ADME, organism-based. To be noted: in vivo, po, 240 h.
Data set [17] has as its system Rattus norvegicus. Put plainly: Hypolipidemic activity in Wistar rat assessed as reduction in plasma triglyceride level at 445 umol/kg/day administered through diet. Type of data set: functional.
Data set [18] relates to Rattus norvegicus. Put plainly: Hypolipidemic activity in Wistar rat assessed as reduction in plasma triglyceride level at 201 umol/kg/day administered through diet for 4 days. To be noted: 96 h. The data set is classed as functional. A digest of the protocol:
as §1

Data set [19] has as its system Rattus norvegicus. The experiment in a line: Hypolipidemic activity in Wistar rat assessed as reduction in plasma triglyceride level at 98 umol/kg/day administered through diet for 4 days. The data set is classed as functional. The conditions noted are these: 96 h.
Data set [20] relates to Rattus norvegicus. Put plainly: Hypolipidemic activity in Wistar rat assessed as reduction in plasma cholesterol level at 445 umol/kg/day administered through diet. Type of data set: functional. A digest of the protocol:
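Young male Wistar rats (170-190 g initial weight) in groups of six, fed test compound admixed to Purina Lab Chow ad libitum. Actual daily dose derived from recorded food intake and body weight. Cardiac puncture blood taken at end of treatment; plasma cholesterol determined by automated method. Percent reduction from concurrently run untreated controls, significance by Student's t test.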

For data set [21], the system named is Rattus norvegicus. The experiment in a line: Hypolipidemic activity in Wistar rat assessed as reduction in plasma cholesterol level at 201 umol/kg/day administered through diet for 4 days. The data set is classed as functional. To be noted: 96 h. In short, it runs like this:
as §2

Data set [22] has as its system Rattus norvegicus. Put plainly: Hypolipidemic activity in Wistar rat assessed as reduction in plasma cholesterol level at 98 umol/kg/day administered through diet for 4 days. Type of data set: functional. The conditions noted are these: 96 h. A digest of the protocol:
as §1

Data set [23] has as its system Rattus norvegicus. Put plainly: Increase in cholesterol level in Wistar rat liver at 445 umol/kg/day administered through diet. The data set is classed as ADME, organism-based. The conditions noted are these: in vivo, po.
For data set [24], the system named is Rattus norvegicus. The experiment in a line: Increase in cholesterol level in Wistar rat liver at 201 umol/kg/day administered through diet for 4 days. To be noted: in vivo, po, 96 h. The data set is classed as ADME, organism-based.
Data set [25] relates to Rattus norvegicus. The experiment in a line: Increase in cholesterol level in Wistar rat liver at 98 umol/kg/day administered through diet for 4 days. The conditions noted are these: in vivo, po, 96 h. The data set is classed as ADME, organism-based.
Data set [26] concerns Rattus norvegicus. Put plainly: Increase in liver weight in Wistar rat at 445 umol/kg/day administered through diet. To be noted: in vivo, po. Type of data set: ADME, organism-based.
Data set [27] concerns Rattus norvegicus. The experiment in a line: Increase in liver weight in Wistar rat at 201 umol/kg/day administered through diet for 4 days. The data set is classed as ADME, organism-based. The conditions noted are these: in vivo, po, 96 h.
Data set [28] relates to Rattus norvegicus. Put plainly: Increase in liver weight in Wistar rat at 98 umol/kg/day administered through diet for 4 days. To be noted: in vivo, po, 96 h. Type of data set: ADME, organism-based.
Data set [29] has as its system Rattus norvegicus. The experiment in a line: Hypolipidemic activity in Wistar rat assessed as reduction in plasma cholesterol level at 385 umol/kg/day administered through diet for 10 days. The data set is classed as functional. The conditions noted are these: 240 h. A digest of the protocol: as §2
Data set [30] relates to Rattus norvegicus. The experiment in a line: Hypolipidemic activity in Wistar rat assessed as reduction in plasma cholesterol level at 398 umol/kg/day administered through diet for 10 days. The conditions noted are these: 240 h. Type of data set: functional. In short, it runs like this: as §2
Data set [31] deals with Rattus norvegicus. Put plainly: Hypolipidemic activity in Wistar rat assessed as reduction in plasma cholesterol level at 204 umol/kg/day administered through diet for 10 days. The data set is classed as functional. To be noted: 240 h. A digest of the protocol:
as §2

The test system of data set [32] is Rattus norvegicus. The experiment in a line: Hypolipidemic activity in Wistar rat assessed as reduction in plasma triglyceride level at 385 umol/kg/day administered through diet for 10 days. To be noted: 240 h. The data set is classed as functional. A digest of the protocol:
(§3)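 Young male Wistar rats (170-190 g initial weight), groups of six, fed test compound mixed into Purina Lab Chow ad libitum; daily dose calculated from food consumption and body weight. Bled by cardiac puncture at end of treatment; plasma triglycerides measured by automated procedure. Results given as percent reduction versus a simultaneous untreated control group, with significance by Student's t test.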

In data set [33] the test system is Rattus norvegicus. Put plainly: Hypolipidemic activity in Wistar rat assessed as reduction in plasma triglyceride level at 398 umol/kg/day administered through diet for 10 days. The data set is classed as functional. The conditions noted are these: 240 h. A digest of the protocol:
as §3

Data set [34] deals with Rattus norvegicus. Put plainly: Hypolipidemic activity in Wistar rat assessed as reduction in plasma triglyceride level at 204 umol/kg/day administered through diet for 10 days. The conditions noted are these: 240 h. Type of data set: functional. In short, it runs like this:
as §1

Data set [35] deals with Rattus norvegicus. Put plainly: Increase in cholesterol level in Wistar rat liver at 385 umol/kg/day administered through diet for 10 days. The data set is classed as ADME, organism-based. To be noted: in vivo, po, 240 h.
The subject of data set [36] is Rattus norvegicus. The experiment in a line: Increase in cholesterol level in Wistar rat liver at 398 umol/kg/day administered through diet for 10 days. Type of data set: ADME, organism-based. The conditions noted are these: in vivo, po, 240 h.
Data set [37] concerns Rattus norvegicus. The experiment in a line: Increase in cholesterol level in Wistar rat liver at 204 umol/kg/day administered through diet for 10 days. The data set is classed as ADME, organism-based. The conditions noted are these: in vivo, po, 240 h.
Data set [38] has as its system Rattus norvegicus. The experiment in a line: Increase in liver weight in Wistar rat at 385 umol/kg/day administered through diet for 10 days. The conditions noted are these: in vivo, po, 240 h. The data set is classed as ADME, organism-based.
For data set [39], the system named is Rattus norvegicus. The experiment in a line: Increase in liver weight in Wistar rat at 398 umol/kg/day administered through diet for 10 days. To be noted: in vivo, po, 240 h. Type of data set: ADME, organism-based.
For data set [40], the system named is Rattus norvegicus. The experiment in a line: Increase in liver weight in Wistar rat at 204 umol/kg/day administered through diet for 10 days. The data set is classed as ADME, organism-based. The conditions noted are these: in vivo, po, 240 h.

`CCCCCCCCCCCCCCOc1ccc(C(=O)O)cc1`: the inhibition in vivo at 407 µmol/kg in the data set on Rattus norvegicus [1] was 39%; with Rattus norvegicus [5], 31%. The inhibition in vivo at 511 µmol/kg turned out to be 36% in the data set with Rattus norvegicus [2] and 24% in the data set on Rattus norvegicus [6]. The inhibition in vivo at 275 µmol/kg with Rattus norvegicus [3] amounted to 46%; in the data set on Rattus norvegicus [7] it was 33%. Further, the inhibition in vivo at 149 µmol/kg in the data set on Rattus norvegicus [4] turned out to be 49%; in the data set on Rattus norvegicus [8], 16%. Further, the Activity in the data set on Rattus norvegicus [9] was found to be 1%; in the data set with Rattus norvegicus [10] it was 2%; in the data set with Rattus norvegicus [11] it was 4%; in the data set with Rattus norvegicus [12] it was 7%; in the data set on Rattus norvegicus [13], 14%; in the data set on Rattus norvegicus [14], 19%. The figures for the Activity in the data set on Rattus norvegicus [15] and with Rattus norvegicus [16] were 20% and 7%, respectively.

Consider `CCCCCCCCCCCCCCOc1ccc(C(=O)OC)cc1`, for which the inhibition in vivo at 445 µmol/kg with Rattus norvegicus [17] was 49%; with Rattus norvegicus [20] it was 6%. Besides, the inhibition in vivo at 201 µmol/kg with Rattus norvegicus [18] was found to be 70%; in the data set with Rattus norvegicus [21] it was 23%. Further, the inhibition in vivo at 98 µmol/kg was 72% with Rattus norvegicus [19] and 27% in the data set with Rattus norvegicus [22]. The Activity in the data set with Rattus norvegicus [23] came out at 12%; in the data set with Rattus norvegicus [24] it was 12%; in the data set with Rattus norvegicus [25] it was 0%; with Rattus norvegicus [26], 7%; in the data set with Rattus norvegicus [27] it was 0%; in the data set with Rattus norvegicus [28], 0%.

Turning to `CCCCCCCCCCCCCCCCOc1ccc(C(=O)OC)cc1`, the inhibition in vivo at 385 µmol/kg with Rattus norvegicus [29] turned out to be 20%; in the data set on Rattus norvegicus [32], 63%. For the same compound, the values for the inhibition in vivo at 398 µmol/kg with Rattus norvegicus [30] and in the data set with Rattus norvegicus [33] were 14% and 40%, respectively. Moreover, the inhibition in vivo at 204 µmol/kg was determined as 0% in the data set on Rattus norvegicus [31] and 23% with Rattus norvegicus [34]. Moreover, the Activity in the data set on Rattus norvegicus [35] was 1%; with Rattus norvegicus [36] it was 2%; in the data set on Rattus norvegicus [37], 0%; in the data set with Rattus norvegicus [38] it was 5%; in the data set on Rattus norvegicus [39] it was 12%; in the data set with Rattus norvegicus [40] it was 10%.
